What was measured:
HeLa [1] = test: Cytotoxicity against human HeLa cells assessed as reduction in cell viability after 48 hrs by Alamar blue staining based fluorescence assay; format: functional
Summary of the method: (§1)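 HeLa cells seeded at 1×10^5 cells/ml in MEM with 10% FBS, 1% NEAA, 2 mM glutamine and 1% antibiotic-antimycotic, grown 24 h at 37°C under 5% CO2. Compounds then added for 48 h at concentrations up to 1.6 mM. Readings normalized to DMSO-only controls set at 100%.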

HeLa [2] = test: Induction of morphological changes in human HeLa cells assessed as loss of cells by microscopic method; format: functional, cell-based
Summary of the method: (§2)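 HeLa cells seeded at 1×10^5 cells/ml and grown for 24 h at 37°C under 5% CO2, then exposed to compounds for 48 h. Cell loss and rounding of the remaining cells were judged against DMSO-treated controls by inverted phase microscopy at ×10 magnification, with camera images taken after treatment.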

HeLa [3] = test: Induction of morphological changes in human HeLa cells assessed as cell rounding by microscopic method; format: functional, cell-based; summary of the method: as §2
HeLa [4] = test: Cytotoxicity against human HeLa cells assessed as reduction in cell viability at 2.5 uM after 48 hrs by Alamar blue staining based fluorescence assay relative to control; format: functional
Summary of the method: as §1, with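 “mM. Alamar blue applied for 3 h, plates cooled to room temperature, fluorescence read at ex 544, em 590 nm.” for “mM.”, “100%. IC50 taken from concentration-response curve fits, mean ± SEM, n=3-4.” for “100%.”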

HeLa [5] = test: Cytotoxicity against human HeLa cells assessed as reduction in cell viability at 1 uM after 48 hrs by Alamar blue staining based fluorescence assay relative to control; format: functional
Summary of the method: as §1, with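 “mM. Alamar blue applied for 3 h, plates cooled to room temperature, fluorescence read at ex 544, em 590 nm.” for “mM.”, “100%. IC50 taken from concentration-response curve fits, mean ± SEM, n=3-4.” for “100%.”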

HeLa [6] = test: Cytotoxicity against human HeLa cells assessed as reduction in cell viability at 5 uM after 48 hrs by Alamar blue staining based fluorescence assay relative to control; format: functional
Summary of the method: as §1, with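 “mM. Alamar blue applied for 3 h, plates cooled to room temperature, fluorescence read at ex 544, em 590 nm.” for “mM.”, “100%. IC50 taken from concentration-response curve fits, mean ± SEM, n=3-4.” for “100%.”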

Compound	Activity (HeLa [1])	IC50 (HeLa [1])	Activity (HeLa [2])	Activity (HeLa [3])	Activity (HeLa [4])	Activity (HeLa [5])	Activity (HeLa [6])
C=C1C(=O)O[C@@H]2/C=C(/C)[C@H](O)C/C=C(\C)[C@@H](O)[C@H](OC(=O)/C(C)=C\C)[C@@H]12	Dose-dependent effect	36.2 µM	Dose-dependent effect	Dose-dependent effect			
COC(=O)c1cc(OC)c(CCc2c(OC)cc(C(=O)OC)cc2OC)c(OC)c1	Dose-dependent effect	46.5 µM					
COc1cccc2c1C(=O)c1c(O)c3c(c(O)c1C2=O)C[C@@](O)(C(=O)CO)C[C@@H]3O[C@H]1C[C@H](N)[C@H](O)[C@H](C)O1 [DOXORUBICIN]		2.3 µM			50.8%	106.5%	40%
COC(=O)c1cc(O)c(O)c(O)c1 [GALLIC ACID METHYL ESTER]	Dose-dependent effect	267 µM					
